This is an account of results in ChEMBL document CHEMBL1123566, “Synthesis and cardiac electrophysiological activity of 2- and 3-[(substituted phenyl)alkyl]quinuclidines. Structure-activity relationships” (1987).

The test system of test [1] is Canis familiaris. The experiment in a line: Left ventricular refractory period was determined by intraduodenal administration of two dosages of 1 mg/kg of (low dose) compound in anesthetized dogs. Value was reported for experiment 2. The format is functional, Canis lupus familiaris, Cardiac ventricle. The procedure, abridged:
(§1)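 Anesthetized dogs, usually given two intraduodenal doses, with the second dose cumulative (low/high). Left ventricular FRP and CT were determined at 15, 30 and 45 min after dosing. HR and BP were measured during nonpacing intervals. Values are % change from control at low/high dose, for individual animals. The vehicle-stability set used 5% dextrose in water/tragacanth (n = 8).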

Test [2] concerns Canis familiaris. The test can be described thus: Heart rate was determined by intraduodenal administration of two dosages of 10 mg/kg of (high dose) compound in anesthetized dogs. Value was reported for experiment 1. The class given is functional, Canis lupus familiaris. The procedure, abridged: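 Anesthetized dogs; compound given intraduodenally, generally as two doses, the second a cumulative (high) dose. LV functional refractory period and conduction time measured 15, 30 and 45 min after dosing; heart rate and blood pressure measured during nonpacing intervals. Values are % change from control, given per individual animal. Active if FRP or CT prolonged by ≥12%.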

The species named for test [3] is Canis familiaris. The experiment in a line: In vitro electrophysiological activity in canine cardiac Purkinje fibres given as maximum % change for action potential duration at 0.01-100 uM concentration. The format is functional, Canis lupus familiaris, Purkinje fiber. The procedure, abridged: (§2)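 Canine cardiac Purkinje fibers, intracellular recording, paced at a basic cycle length of 1 s. APD95 and Vmax are recorded together across cumulative concentrations. Compound is a 10 mM aqueous stock diluted into Tyrode's solution. Each fiber is used once as its own control. Readouts are percent change from control at 10 μM, and the maximum change with the concentration where it occurred.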

The species entered for test [4] is Canis familiaris. The experiment in a line: In vitro electrophysiological evaluation in canine cardiac Purkinje fibres reported as maximum percent change Vmax concentration range of 1-100 uM. The class given is functional. Conditions: Canis lupus familiaris; Purkinje fiber. The procedure, abridged:
as §2

In test [5] the test system is Canis familiaris. The test can be described thus: Mean arterial blood pressure was determined by intraduodenal administration of two dosages of 10 mg/kg of (high dose) compound in anesthetized dogs. Value was reported for experiment 1. The format is functional, Canis lupus familiaris. The procedure, abridged: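 Anesthetized dogs received two intraduodenal doses, the second cumulative (low dose/high dose). Left ventricular FRP and CT were measured 15, 30 and 45 min after dosing. Heart rate and mean blood pressure were taken during nonpacing intervals. Values are percent change from control. The vehicle was 5% dextrose in water/tragacanth. Activity was defined as ≥12% prolongation of FRP or CT.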

For test [6], the system named is Canis familiaris. The test can be described thus: Mean arterial blood pressure was determined by intraduodenal administration of two dosages of 1 mg/kg of (low dose) compound in anesthetized dogs. Value was reported for experiment 3. The class given is functional, Canis lupus familiaris. The procedure, abridged:
as §1

For test [7], the species on record is Canis familiaris. The test can be described thus: In vitro electrophysiological activity in canine cardiac Purkinje fibres given as maximum % change for action potential duration at 0.1-100 uM concentration. The class given is functional, Canis lupus familiaris, Purkinje fiber. The procedure, abridged: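 Canine cardiac Purkinje fibres, intracellular recording at 1 s basic cycle length, over cumulative concentration ranges. Compound 10 mM stock in deionized water diluted into Tyrode's. Each fibre used once as its own control. Value is the maximum % change from control in APD at 95% repolarization, with the concentration where it occurred; both values given if a biphasic response (>20% reversal) occurred.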

The species named for test [8] is Canis familiaris. The experiment in a line: In vitro electrophysiological evaluation in canine cardiac Purkinje fibres reported as maximum percent change Vmax concentration range of 0.1-10 uM. The format is functional. Conditions: Canis lupus familiaris; Purkinje fiber. The procedure, abridged: as §2
For test [9], the species on record is Canis familiaris. The experiment in a line: In vitro electrophysiological evaluation in canine cardiac ventricular muscle reported as % change for conduction time(CT) at 0.1-100 uM concentration range; Minimal (<IO%increase or a decrease in CT). The class given is functional, Canis lupus familiaris, Muscle tissue.
Test [10] concerns Canis familiaris. The experiment in a line: Conduction time was determined by intraduodenal administration of two dosages of 10 mg/kg (high dose) of compound in anesthetized dogs. Value was reported for experiment 3. The class given is functional, Canis lupus familiaris. The procedure, abridged:
(§3)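 Anesthetized dogs given the compound intraduodenally, generally as two doses with the second a cumulative total (low/high). FRP and CT measured at 15, 30 and 45 min after dosing. HR and BP taken during nonpacing intervals. Values are percent change from control per animal. Activity criterion is FRP or CT prolonged ≥12%. Vehicle: 5% dextrose in water/tragacanth.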

Test [11] is filed under the species Canis familiaris. The experiment in a line: In vitro electrophysiological evaluation in canine cardiac Purkinje fibres reported as % change for action potential duration at 0.01-100 uM concentration range. The class given is functional, Canis lupus familiaris, Purkinje fiber. The procedure, abridged:
as §2

For test [12], the system named is Canis familiaris. The experiment in a line: Heart rate was determined by intraduodenal administration of two dosages of 3 mg/kg of (high dose) compound in anesthetized dogs. Value was reported for experiment 2. The class given is functional, Canis lupus familiaris. The procedure, abridged: as §3
The test system of test [13] is Canis familiaris. The experiment in a line: Left ventricular refractory period was determined by intraduodenal administration of two dosages of 1 mg/kg of (low dose) compound in anesthetized dogs. Value was reported for experiment 3. The format is functional, Canis lupus familiaris, Cardiac ventricle. The procedure, abridged:
as §1

The species named for test [14] is Canis familiaris. The experiment in a line: In vitro electrophysiological evaluation in canine cardiac Purkinje fibres reported as % change for action potential duration at 0.1-10 uM concentration range. The class given is functional, Canis lupus familiaris, Purkinje fiber. The procedure, abridged: (§4)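 Canine cardiac Purkinje fibres, intracellular microelectrode recording, paced at a basic cycle length of 1 s. APD95 and Vmax read simultaneously. Compound: 10 mM stock in deionized water, diluted into Tyrode's solution, tested over the stated concentration range. Each fibre used once as its own control. Result is % change from control, given at 10 µM or as the maximum with its concentration. M = <10% decrease or an increase in Vmax.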

In test [15] the test system is Canis familiaris. The test can be described thus: Heart rate was determined by intraduodenal administration of two dosages of 10 mg/kg of (high dose) compound in anesthetized dogs. Value was reported for experiment 3. The format is functional, Canis lupus familiaris. The procedure, abridged: as §3
For test [16], the species on record is Canis familiaris. The test can be described thus: In vitro electrophysiological evaluation in canine cardiac ventricular muscle reported as % change for the functional refractory period (FRP) concentration range of 0.1-100 uM. More on the design: species or system Canis lupus familiaris, Muscle tissue. The procedure, abridged: (§5)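 Canine right ventricle and papillary muscle strips in oxygenated Tyrode's solution, fitted with stimulating and recording electrodes. The extra-stimulus conduction-interval method was adapted for in vitro use. FRP and CT were read from a conduction-interval curve before and after various compound concentrations, and expressed as percent change from control. Compounds were taken from 10 mM deionized-water stock into Tyrode's. Each strip was used once as its own control.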

For test [17], the species on record is Canis familiaris. The test can be described thus: In vitro electrophysiological evaluation in canine cardiac ventricular muscle reported as maximum % change for conduction time(CT) at 0.1-10 uM concentration range; Minimal (<IO%increase or a decrease in CT). The format is functional, Canis lupus familiaris, Muscle tissue. The procedure, abridged: (§6)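 Canine right ventricular/papillary muscle strips in oxygenated Tyrode's, extracellular extra-stimulus conduction-interval method. FRP and CT are read from conduction-interval curves before and during rising concentrations. Compound is a 10 mM aqueous stock diluted into Tyrode's. Each strip is used once as its own control. Readouts are percent change from control at 10 μM, plus the maximum change with its concentration.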

Test [18] has as its system Canis familiaris. The test can be described thus: Heart rate was determined by intraduodenal administration of two dosages of 3 mg/kg of (high dose) compound in anesthetized dogs. Value was reported for experiment 3. The class given is functional, Canis lupus familiaris. The procedure, abridged: as §3
Test [19] concerns Canis familiaris. The test can be described thus: Conduction time was determined by intraduodenal administration of two dosages of 3 mg/kg (high dose) of compound in anesthetized dogs. Value was reported for experiment 2. The class given is functional, Canis lupus familiaris. The procedure, abridged: as §3
The species named for test [20] is Canis familiaris. The test can be described thus: In vitro electrophysiological evaluation in canine cardiac Purkinje fibres reported as % change for action potential duration at 0.1-100 uM concentration range. The class given is functional, Canis lupus familiaris, Purkinje fiber. The procedure, abridged:
as §4

Test [21] is filed under the species Canis familiaris. The experiment in a line: In vitro electrophysiological evaluation in canine cardiac ventricular muscle reported as % change for conduction time(CT) at 0.1-100 uM concentration range. The format is functional, Canis lupus familiaris, Muscle tissue. The procedure, abridged:
as §6

The species named for test [22] is Canis familiaris. The test can be described thus: In vitro electrophysiological evaluation in canine cardiac ventricular muscle reported as maximum % change for functional refractory period (FRP) at 0.1-100 uM concentration range. Also on record: species or system Canis lupus familiaris, Muscle tissue.
For test [23], the species on record is Canis familiaris. The test can be described thus: In vitro electrophysiological evaluation in canine cardiac ventricular muscle reported as % change for the functional refractory period (FRP) concentration range of 0.1-10 uM. More on the design: species or system Canis lupus familiaris, Muscle tissue. The procedure, abridged:
as §6

Test [24] is filed under the species Canis familiaris. The test can be described thus: In vitro electrophysiological evaluation in canine cardiac ventricular muscle reported as maximum % change for conduction time(CT) at 0.1-100 uM concentration range. The format is functional, Canis lupus familiaris, Muscle tissue. The procedure, abridged: as §5

Each structure is given as a SMILES string. Where “and” joins values, the source holds several entries; their conditions need not be identical. Equal values may be shown once.

As for `CCCCCCC[N+](CC)(CC)CCCCc1ccc(Cl)cc1.O=P([O-])(O)O` [CLOFILIUM PHOSPHATE], the “LV FRP” value in the test with Canis familiaris [1] is given as -1%; with Canis familiaris [13], 4%. The HR with Canis familiaris [2] is on record as -24%; in the test on Canis familiaris [12] it was -6%; with Canis familiaris [15] it was -11%; in the test on Canis familiaris [18], -7%. Also, the APD95 in the test listed under Canis familiaris [3] is 27% and 55%; in the test filed under Canis familiaris [7] it was 52% and 46%; in the test filed under Canis familiaris [11], 27% and 55%; in the test filed under Canis familiaris [14] it was 52%; in the test filed under Canis familiaris [20] it was 48% and 46%. Further, the Vmax in the test listed under Canis familiaris [4] is -69% and -65%; in the test listed under Canis familiaris [8], -11%. The figures for the Mean blood pressure with Canis familiaris [5] and in the test on Canis familiaris [6] were -11% and -3%, respectively. Besides, the CT in the test filed under Canis familiaris [9] is on record as less than 10%; with Canis familiaris [10] it was -11%; in the test filed under Canis familiaris [17] it was less than 10%; with Canis familiaris [19], -7%; in the test listed under Canis familiaris [21], 11%; in the test filed under Canis familiaris [24], 19%. The FRP in the test listed under Canis familiaris [16] was 11% and 5%; in the test filed under Canis familiaris [22] it was -3% and 14% and 7%; in the test filed under Canis familiaris [23], 38%.
